# A selection: hits, their analogues and other compounds. The true share with any hit is near 0.72%.
# mIAP inh: blocks mouse intestinal alkaline phosphatase; actives 0.2% (n = 330,000); inhibition, % at 10 µM; purified mouse IAP, CDP-Star luminescence, 30 min;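 active means inhibition of at least 40% at 10 µM in the primary screen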;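 further: plate controls were DMSO with enzyme for no effect and no enzyme wells for full effect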
# bIAP inhibitor: blocks bovine intestinal alkaline phosphatase activity; purified bovine IAP, CDP-star luminescence, 30 min; inhibition, % at 20 µM; 190,000 tested, under 10 active; AID 1019;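 active means over 50% inhibition of intestinal alkaline phosphatase at 20 µM in the single-dose screen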
#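 test system = bovine IAP enzyme | medium = DEA buffer 100 mM, pH 9.8, with MgCl2 1.0 mM, ZnCl2 0.02 mM | detection = luminescence | dosing = single compound dose of 20 µM, 2% DMSO final | incubation = 30 min reaction at room temperature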
# hIAP act: human IAP activation; activation factor at 10 µM; AID 2524; purified human IAP, CDP-Star luminescence, 30 min; hits give high values; 1 = vehicle-only enzyme, 0 = enzyme-free background; actives 0.16% (n = 330,000); P09923;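 active means activation factor of the enzyme at least 2-fold when tested at 20 µM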
# Target sequence (P09923 whole entry, looked up): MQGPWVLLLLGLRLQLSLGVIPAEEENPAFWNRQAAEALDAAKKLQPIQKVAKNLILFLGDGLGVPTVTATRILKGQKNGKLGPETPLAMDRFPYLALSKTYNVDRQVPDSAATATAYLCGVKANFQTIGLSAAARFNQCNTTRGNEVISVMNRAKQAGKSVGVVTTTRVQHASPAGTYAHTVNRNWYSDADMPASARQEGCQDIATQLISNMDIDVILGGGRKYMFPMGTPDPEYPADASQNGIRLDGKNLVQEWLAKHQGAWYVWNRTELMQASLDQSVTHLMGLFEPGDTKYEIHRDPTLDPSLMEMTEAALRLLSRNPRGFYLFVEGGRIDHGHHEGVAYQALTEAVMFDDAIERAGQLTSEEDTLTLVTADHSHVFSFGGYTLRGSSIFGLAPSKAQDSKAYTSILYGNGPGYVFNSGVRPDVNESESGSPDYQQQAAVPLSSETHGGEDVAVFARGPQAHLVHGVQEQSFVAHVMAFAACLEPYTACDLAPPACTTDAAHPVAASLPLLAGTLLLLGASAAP
# bIAP act: intestinal alkaline phosphatase (bovine) activation; purified bovine IAP, CDP-star luminescence, 30 min; hits give high values; fold of DMSO-control signal, blank-subtracted; activation factor at 20 µM; actives 0.17% (n = 200,000); AID 1016;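 active means activation factor of 2 or more at 20 µM, a signal rise over negative controls twice the positive control's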
# hIAP block: blocks human intestinal alkaline phosphatase | purified IAP, CDP-Star luminescence, 30 min | inhibition, % at 10 µM | actives 0.12% (n = 330,000) | AID 2544;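 active means inhibition reaching a set limit with compound at 10 µM in the primary screen, cut at about 35% in these data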;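 further: plate controls were DMSO wells with enzyme for no effect and no-enzyme buffer wells for full effect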
# mIAP activ: increases mouse intestinal alkaline phosphatase activity; muIAP, CDP-Star luminescence, 30 min; hits give high values; 1 = vehicle-only enzyme signal, 0 = enzyme-free wells; AID 2805; activation factor at 10 µM; actives 0.24% (n = 330,000);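 active means activation factor of at least 2 at 20 µM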
#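 System: mouse IAP enzyme. Reagent: CDP-Star chemiluminescent phosphatase substrate. Benchmarks: DMSO wells, no-enzyme wells. Times: 30 min enzyme-substrate-compound incubation at room temperature. Detection: luminescence from enzymatic CDP-Star hydrolysis. Doses: test compounds delivered from DMSO solution.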
# mIAP inh conf: mouse IAP inhibition confirmation; shares compounds with mIAP inh; purified mouse IAP, CDP-Star luminescence, 30 min; inhibition, % at 10 µM; actives 4.7% (n = 11,000); AID 434971;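 active means inhibition of at least 40% at 10 µM in either of the two replicates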;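 further: plate controls were DMSO wells with enzyme for no effect and buffer wells lacking enzyme for full effect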
# An asterisk follows results filed as active; i = inactive; / = no result given.
SMILES,mIAP inh,bIAP inhibitor,hIAP act,bIAP act,hIAP block,mIAP activ,mIAP inh conf
COc1cccc(NC(=O)C2CCN(Cc3cnn(-c4ccccc4)c3-n3cccc3)CC2)c1,-180.0,-298.7,1,4*,-0.2,2.8*,-100.8
COc1c(Cl)cc(C(=O)NN)cc1Cl,-1.0,6.6,1.15,0.9,-15.1,1.01,/
Cc1ccc(C(=O)Cn2c(=N)n(N)c3ccccc32)cc1,7.1,/,1.11,/,-10.6,0.929,/
CC(=O)c1sc2nc(-c3ccco3)ccc2c1N,58.7*,/,1.19,/,-19.1,0.413,63.0*
O=C(NC1CCCC1)C(c1ccc(F)cc1)N(Cc1ccc(F)cc1)C(=O)c1ccn[nH]1 (stereo not given),-119.8,-142.1,1.76,2.4*,-75.7,2.2*,-104.7
O=c1nc2s/c(=C\c3ccco3)c(=O)n2nc1Cc1ccc(F)cc1,46.3*,12.0,0.867,0.9,13.3,0.537,58.1*
COC(=O)c1ccc2c(c1)N(C)S(=O)(=O)c1cnc(SCC(=O)C(C)(C)C)nc1-2,7.9,/,0.883,/,11.7,0.921,/
C#CCOCCOCCOCCNc1nc(N2CCN(C(=O)CCCCCCCCCCNC(=O)[C@H]([C@@H](C)CC)n3cc(CCCCN=C(N)N)nn3)CC2)nc(N2CCN(C(=O)CCCCCCCCCCNC(=O)[C@H]([C@@H](C)CC)n3cc(CCCCN=C(N)N)nn3)CC2)n1,i,/,1.47,/,-46.8,10.3*,i
CCOC(=O)C1=C(c2ccccc2)N=c2s/c(=C\c3cccc(O)c3)c(=O)n2C1c1cccs1 (stereo not given),7.6,-1.3,0.802,1,19.8,0.924,/
C=CCN=c1scc(-c2ccco2)n1/N=C/c1ccc(O)c(O)c1O,58.6*,/,0.916,/,8.4,0.414,67.7*
COc1ccccc1N(C(=O)c1snc(C(N)=O)c1N)C(C(=O)NC1CCCC1)c1ccc2ncccc2c1 (stereo not given),12.8,/,0.87,/,13.0,0.872,/
Cc1cc(/C=C2\SC(=S)NC2=O)c(C)n1C,59.4*,20.3,0.934,0.8,6.6,0.406,62.2*
O=C(Nc1cc(-c2ccccc2)[nH]n1)c1ccccc1F,-7.1,/,1.16,/,-16.1,1.07,/
O=C(CN1C(=O)c2cccc3cccc(c23)C1=O)NCCN1CCOCC1,15.3,8.1,1.05,0.9,-5.3,0.847,/
CCN(C(=O)C(C)N1C(=O)/C(=C/c2ccco2)SC1=S)C1CCS(=O)(=O)C1 (stereo not given),50.9*,/,0.997,/,0.3,0.491,69.8*
Oc1ccc(/C=N/N=C/c2ccc(O)c(O)c2)cc1O,59.7*,/,1,/,-0.3,0.403,63.6*
CCCCC1=CC2=C(c3ccco3)C(=O)C(C)(OC(=O)c3ccc(OC)cc3)C(=O)C2=CN1Cc1ccc2c(c1)OCO2 (stereo not given),43.5*,/,0.799,/,20.1,0.565,49.7*
Cc1nc(N)sc1-c1csc(Nc2ccc(S(N)(=O)=O)cc2)n1,66.9*,/,1.1,/,-9.9,0.331,68.1*
Cc1cccc(NC(=S)NC2CCSc3ccccc32)c1 (stereo not given),-329.3,/,1.01,/,-1.3,4.29*,-242.5
Cc1ccc(N2C(=O)/C(=C\c3ccco3)SC2=S)cc1,55.0*,5.7,0.934,0.9,6.6,0.45,64.5*
Cc1ccc(CNC(=O)c2cc(-c3ccccc3)nn2Cc2cc(C)no2)cc1,-121.5,/,1,/,-0.4,2.21*,-126.2
CC(C)CNC(=S)NC(=O)c1csc([N+](=O)[O-])c1,11.0,/,1.18,/,-17.5,0.89,/
O=C1CC(c2ccc(O)c(O)c2)Oc2c1ccc(O)c2O (stereo not given),77.9*,/,0.724,/,27.6,0.221,80.9*
CC(=O)NCc1ccc(-c2csc(NC(=O)CCc3nc4ccccc4c(=O)[nH]3)n2)s1,45.5*,/,1.02,/,-2.0,0.545,44.8*
CC(C)C(NC(=O)CCNC(=O)c1ccc([N+](=O)[O-])cc1)c1nc2ccccc2[nH]1 (stereo not given),5.6,/,0.991,/,0.9,0.944,/
SMILES,mIAP inh,bIAP inhibitor,hIAP act,bIAP act,hIAP block,mIAP activ,mIAP inh conf
COc1cccc(OC)c1CNC(=O)C1CCC(=O)N(CC2CCCCC2)C1 (stereo not given),0.2,/,0.991,/,0.9,0.998,/
O=C(CCCN1C(=O)/C(=C/c2ccco2)SC1=S)Nc1cccc(C(=O)O)c1,63.8*,/,0.943,/,5.7,0.362,71.3*
O=S(=O)(NCc1ccccc1)[C@@H]1CC2C=CC1C2 (stereo not given in full),-9.2,/,1.12,/,-12.1,1.09,/
O=C(Nc1ccccc1)Nc1cccc(Cl)c1,-175.8,9.7,1.13,0.9,-13.3,2.76*,-111.4
CCN1C(=O)C2(C(C(=O)c3cc4ccccc4o3)=C(O)C(=O)N2CCCN2CCOCC2)c2ccccc21 (stereo not given),-4.0,/,0.876,/,12.4,1.04,/
COc1cc(NC(=O)NC2Cc3ccccc3C2)cc(OC)c1,-237.4,/,1.28,/,-28.4,3.37*,-168.8
Cc1ccsc1/C=C/C1=Cc2c(sc(NC(=O)CSc3n[nH]c(N)n3)c2C#N)C(C)(C)C1,44.7*,16.9,0.874,0.8,12.6,0.553,63.6*
O=C(CCO)c1ccc(O)cc1,45.7*,9.0,0.857,0.9,14.3,0.543,47.2*
Cc1ncc([N+](=O)[O-])n1S(=O)(=O)c1cc(Br)ccc1Br,-9.7,/,1.06,/,-5.9,1.1,/
C/C(CC(=O)Nc1cccnc1)=N\NC(=O)C(C)Oc1ccc(Cl)cc1Cl (stereo not given),-2.7,/,0.989,/,1.1,1.03,/
Cc1nc2ccc(C(=O)N3CCN(Cc4ccccc4)CC3)cc2[nH]1,0.2,/,0.898,/,10.2,0.998,/
CCCc1ccc2oc(C(=O)N(C)Cc3nccs3)c(C)c2c1,-4.5,/,1.05,/,-5.0,1.04,/
CCOc1ccc(NC(=O)Nc2cc(OCC(F)(F)F)cc(OCC(F)(F)F)c2)cc1,-204.4,29.8,0.983,0.7,1.7,3.04*,-108.5
CCn1ncc(/C=N/NC(=O)c2ccc3c(c2)OCO3)c1C,-7.1,5.2,1.14,0.9,-14.0,1.07,/
Cc1ccc(C2CC(=O)N3CN(c4ccc(Br)cc4)CSC3=C2C#N)o1 (stereo not given),60.8*,26.8,1.47,0.7,-47.1,0.392,63.3*
C=CCN=C(NC#N)SCCc1ccccc1,0.5,33.9,1,0.7,-0.2,0.995,/
Cc1cccc(C(=O)NNC(=O)c2ccc(NS(=O)(=O)c3cccs3)cc2)c1C,6.2,/,1.03,/,-3.3,0.938,/
O=C(CCc1nnc2ccc(NCc3ccco3)nn12)N1CCN(c2ccc(F)cc2)CC1,-5.9,/,1.12,/,-12.4,1.06,/
CCc1ccc(NC(=O)NC2CCCCCCC2)cc1,-171.7,/,1.56,/,-56.4,2.72*,-213.4
O=C(/C=C/c1ccccc1)NC1CCCc2ccccc21 (stereo not given),-9.0,-2.3,1.1,1,-10.1,1.09,/
Fc1cccc2sc(Nc3nnc(-c4ccccc4)o3)nc12,27.3,-4.7,1.2,1,-19.8,0.727,37.5*
CC(=O)Nc1ccc(S(=O)(=O)/N=C2/NC(=O)/C(=C\c3ccco3)S2)cc1,45.7*,-18.1,0.952,1.2,4.8,0.543,48.8*
